Laboratory results published in ChEMBL document CHEMBL3817742, “Structural Basis for the Selective Binding of Inhibitors to 6-Hydroxymethyl-7,8-dihydropterin Pyrophosphokinase from Staphylococcus aureus and Escherichia coli” (J Med Chem, 2016).
Active and inactive are the calls of the source. No cut-off for these calls is given here.

What was measured:
[1] = target: T1, 2-amino-4-hydroxy-6-hydroxymethyldihydropteridine pyrophosphokinase (Escherichia coli (strain K12), UniProt P26281); assay: Binding affinity to biotinylated Escherichia coli HPPK expressed in Escherichia coli BL21 (DE3) in presence of 1 mM ATP by SPR assay
T1 sequence (P26281 whole entry): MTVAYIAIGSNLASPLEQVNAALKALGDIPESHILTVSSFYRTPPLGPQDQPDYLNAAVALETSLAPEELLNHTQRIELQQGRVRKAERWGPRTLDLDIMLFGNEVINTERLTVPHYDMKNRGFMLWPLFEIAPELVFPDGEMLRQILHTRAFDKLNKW
Procedure, shortened: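 N-terminal His6/TEV-cleavable construct expressed in E. coli BL21(DE3), Ni-NTA purified, His-tag cleaved, then size exclusion. Minimally biotinylated via NHS-activated biotin and captured on streptavidin chip (~4900 RU). Analytes in 3-fold serial dilutions, duplicate or more; sensorgrams solvent-corrected, double-referenced.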

[2] = target: T2, 2-amino-4-hydroxy-6-hydroxymethyldihydropteridin e pyrophosphokinase (Staphylococcus aureus, UniProt X5EH84); assay: Binding affinity to biotinylated Staphylococcus aureus HPPK in presence of 1 mM ATP by SPR assay
T2 sequence (X5EH84 whole entry): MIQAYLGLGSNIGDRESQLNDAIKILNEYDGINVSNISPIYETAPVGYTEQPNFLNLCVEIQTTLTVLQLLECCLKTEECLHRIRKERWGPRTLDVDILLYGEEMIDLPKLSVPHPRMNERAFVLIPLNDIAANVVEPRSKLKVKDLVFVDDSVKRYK
Procedure, shortened: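 Enzyme minimally biotinylated via maleimide-activated biotin, captured on streptavidin chip (~3800 RU). 3-fold serial dilutions, top concentration between 3 and 300 μM; 60 s contact at 30 μL·min−1, 60 s dissociation; duplicate or more; double-referenced, globally fitted where limited.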

[3] = target: T3, 2-amino-4-hydroxy-6-hydroxymethyldihydropteridin e pyrophosphokinase (Staphylococcus aureus) (UniProt X5EH84); assay: Binding affinity to AMPCPP-loaded and 15N/13C-labeled Staphylococcus aureus HPPK assessed a induction of 1H-15N chemical shift perturbations by 2D 15N-FAST-HSQC NMR spectrscopy
T3 sequence (whole entry): T2 sequence (X5EH84 whole entry)

[4] = target: T3, 2-amino-4-hydroxy-6-hydroxymethyldihydropteridin e pyrophosphokinase (Staphylococcus aureus); assay: Binding affinity to AMPCPP-loaded and 15N/13C-labeled Staphylococcus aureus HPPK assessed a induction of chemical shift changes in 15N HSQC spectra by HNCA triple resonance 3D NMR spectroscopy

Structure (SMILES)	Kd [1] [µM]	Kd [2] [nM]	Activity [3]	Activity [4]
Nc1nc2[nH]c(SCc3ccc(Br)cc3)nc2c(=O)[nH]1	2.13	950		
COc1ccc(C(=O)CSc2nc3nc(N)[nH]c(=O)c3[nH]2)cc1			Active	
Nc1nc2[nH]c(SCC(=O)c3ccc(Br)cc3)nc2c(=O)[nH]1	0.7	570		
Nc1nc2[nH]c(SCc3ccc(OC(F)(F)F)cc3)nc2c(=O)[nH]1	5.2	2100		
Nc1nc2[nH]c(SCc3cccc(OC(F)(F)F)c3)nc2c(=O)[nH]1	5.7	1610		
CN(C)C(=O)CSc1nc2c(=O)[nH]c(N)nc2[nH]1	53	1500		
CCN(CC)C(=O)CSc1nc2c(=O)[nH]c(N)nc2[nH]1	74.2	11000		
Nc1nc2[nH]c(SCc3ccccc3[N+](=O)[O-])nc2c(=O)[nH]1	5.7	540		
Cc1ccc(C)c(CSc2nc3c(=O)[nH]c(N)nc3[nH]2)c1	12.6	1700		
Nc1nc2[nH]c(SCc3ccccc3F)nc2c(=O)[nH]1			Active	
Nc1nc2[nH]c(SCc3cc(C(F)(F)F)cc(C(F)(F)F)c3)nc2c(=O)[nH]1		1200		
N#Cc1ccc(CSc2nc3c(=O)[nH]c(N)nc3[nH]2)c(F)c1	2.7	590	Active	Active
Nc1nc2[nH]c(SCc3ccc(F)c(F)c3)nc2c(=O)[nH]1	2	290		
CNC(=O)CSc1nc2c(=O)[nH]c(N)nc2[nH]1	50	8800		
Cc1cc(C)cc(CSc2nc3c(=O)[nH]c(N)nc3[nH]2)c1	6.9	2300		
COc1cccc(CSc2nc3c(=O)[nH]c(N)nc3[nH]2)c1	1.8	650		
Nc1nc2[nH]c(SCc3cccc(Br)c3)nc2c(=O)[nH]1	7.1	3100		
Cc1cc(CSc2nc3c(=O)[nH]c(N)nc3[nH]2)ccc1F	10.1	3600		
Nc1nc2[nH]c(SCC(O)C(F)(F)F)nc2c(=O)[nH]1 (stereo not drawn)	97	3600		
Nc1nc(O)c2[nH]c(SCc3ccc(Cl)cc3)nc2n1	4.3	1240		
N#Cc1ccccc1CSc1nc2c(=O)[nH]c(N)nc2[nH]1	23	510		
Nc1nc2[nH]c(SCc3c(F)cccc3F)nc2c(=O)[nH]1	1.76	120	Active	Active
Cc1cccc(CSc2nc3c(=O)[nH]c(N)nc3[nH]2)c1F	10.7	2800		
Cc1cccc(CSc2nc3c(=O)[nH]c(N)nc3[nH]2)c1C	6.1	841		
Nc1nc2[nH]c(SCc3ccc(F)cc3)nc2c(=O)[nH]1	3.9	300		
Nc1nc2[nH]c(SCc3ccc(C(F)(F)F)cc3)nc2c(=O)[nH]1		1930		
COc1ccc(CSc2nc3c(=O)[nH]c(N)nc3[nH]2)c(F)c1	0.95	300		
Cc1cc(F)ccc1CSc1nc2c(=O)[nH]c(N)nc2[nH]1	16.3	1970		
Nc1nc2[nH]c(S)nc2c(=O)[nH]1	160			
Nc1nc2[nH]c(SCCC3OCCCO3)nc2c(=O)[nH]1	23.3	7900		

Further lines, results first:

Kd [1] [µM]	Kd [2] [nM]	Activity [3]	Activity [4]	Structure (SMILES)
38	1200			N#Cc1cc(F)ccc1CSc1nc2c(=O)[nH]c(N)nc2[nH]1
68	4600			Nc1nc2[nH]c(SCCCO)nc2c(=O)[nH]1
1.7	570			Nc1nc2[nH]c(SCc3cccc(Cl)c3)nc2c(=O)[nH]1
52	2760			COCCSc1nc2c(=O)[nH]c(N)nc2[nH]1
120	46000			CCN(C)C(=O)C(C)Sc1nc2c(=O)[nH]c(N)nc2[nH]1 (stereo not drawn)
26	2600			Nc1nc2[nH]c(SCc3cccc(C(=O)O)c3)nc2c(=O)[nH]1
	1300			Nc1nc2[nH]c(SCc3ccccc3Cl)nc2c(=O)[nH]1
1.7	380			Cc1cccc(CSc2nc3c(=O)[nH]c(N)nc3[nH]2)c1
1.4	260			Nc1nc2[nH]c(SCc3ccc(F)cc3F)nc2c(=O)[nH]1
		Active	Active	N#Cc1ccc(CSc2nc3nc(N)[nH]c(=O)c3[nH]2)cc1
		Active	Active	Nc1nc2[nH]c(SCc3ccccc3)nc2c(=O)[nH]1
8.5	1500			Nc1nc2[nH]c(SCc3ccccc3Br)nc2c(=O)[nH]1
	7900			Nc1nc2[nH]c(SCCN3CCCC3=O)nc2c(=O)[nH]1
2.6	220			Nc1nc2[nH]c(SCc3cccc(F)c3)nc2c(=O)[nH]1
0.965	210			Cc1ccc(F)c(CSc2nc3c(=O)[nH]c(N)nc3[nH]2)c1
59.4	13000			CC(C)CNC(=O)CSc1nc2c(=O)[nH]c(N)nc2[nH]1
89.2	7600			Nc1nc2[nH]c(SCCO)nc2c(=O)[nH]1
5.3	2100			N#Cc1cc(CSc2nc3c(=O)[nH]c(N)nc3[nH]2)ccc1F
2.5	470			Cc1ccccc1CSc1nc2c(=O)[nH]c(N)nc2[nH]1
5.8	1400			Nc1nc2[nH]c(SCc3cccc([N+](=O)[O-])c3)nc2c(=O)[nH]1
2.2	520			COc1ccc(CSc2nc3c(=O)[nH]c(N)nc3[nH]2)cc1
82	13400			Nc1nc2[nH]c(SCC(O)CO)nc2c(=O)[nH]1 (stereo not drawn)
3.5	770			N#Cc1cccc(CSc2nc3c(=O)[nH]c(N)nc3[nH]2)c1
